Read-outs that look alike come from different tables or passages of the source.
Legend:
[1] = system: DU145 human prostate carcinoma cells; assay: Differential nuclear staining; assay type: cell-based
[2] = system: 22Rv1 human prostate cancer cells; assay: Differential nuclear staining; assay type: cell-based
[3] = system: LNCaP human prostate cancer cells; assay: Differential nuclear staining; assay type: cell-based
[4] = system: YT NK-like lymphoblastic lymphoma cells; assay: Differential nuclear staining; assay type: cell-based
[5] = system: human cervical HeLa cancer cells; assay: Differential nuclear staining; assay type: cell-based; settings: for CC50: Homo sapiens, 20 h
in vitro = assay type: cell-based; settings: human
[6] = Differential nuclear staining; assay type: cell-based; settings: human, MCF-10A non-transformed mammary epithelial cells
[7] = Differential nuclear staining; assay type: cell-based; settings: mouse, wild type mouse embryonic fibroblasts (MEFs)
YT NK-like (YT) cells = assay: Apoptosis/necrosis by annexin V-FITC and PI flow cytometry; assay type: cell-based; settings: 18 h; for mode of cell death: KTZ 15 μM, CTZ 10 μM, complexes 20–60 μM
Procedure, shortened: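 YT NK-like cells were exposed to test compounds for 18 h, then handled on ice, stained together with annexin V-FITC and PI, and analysed by flow cytometry with about 10,000 events per sample. Controls were 0.3% v/v DMSO solvent, 600 μM H2O2 and untreated cells. Annexin-positive cells (early plus late) were summed as apoptotic, and PI-only cells counted as necrotic. Values are the mean of three independent measurements with SD.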

Calf Thymus (CT) DNA = assay: Circular dichroism; assay type: binding; settings: 20 h at 37 °C, pH 7.39 Tris/HCl buffer, up to ri 2.0 (molar ratio drug/DNA)
Procedure, shortened: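 Test compound stocks (1.5 mM) were freshly made in water and added to freshly prepared CT DNA (60 μM) in 5 mM Tris/HCl, 50 mM NaClO4, pH 7.39, at drug/DNA molar ratios of 0.5–2.0. Samples were incubated 20 h at 37 °C. Spectra were recorded at 25 °C over 220–420 nm, blank-corrected with noise reduction, and expressed as […].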

[8] = system: all the cancer cells lines studied

Row | Structure (SMILES) | CC50 ([1]; Homo sapiens, DU-145, 20 h) | CC50 ([2]; Homo sapiens, 22Rv1, 20 h) | CC50 ([3]; Homo sapiens, LNCaP, 20 h) | CC50 ([4]; 20 h) | CC50 [5] | CC50 at 20 h [6] | CC50 at 20 h [7] | mode of cell death (YT NK-like (YT) cells) | change of CD spectrum of CT DNA (Calf Thymus (CT) DNA) | CC50 [2] | CC50 [3] | other results
1 | Clc1ccccc1C(c1ccccc1)(c1ccccc1)n1ccnc1 [CTZ, clotrimazole] | 43.6 µM | 19.2 µM | 15.4 µM | 16.7 µM | 94.3 µM | 79.4 µM | 35.3 µM | preferentially through apoptosis | no modifications |  |  | Relative Activity (R.A.) ([1]; DU145, relative to KTZ (1-6) or CTZ (7-12)): 1; Relative Activity (R.A.) ([2]; 22Rv1, relative to KTZ (1-6) or CTZ (7-12)): 1; Relative Activity (R.A.) ([3]; LNCaP, relative to KTZ (1-6) or CTZ (7-12)): 1; Relative Activity (R.A.) ([4]; YT, relative to KTZ (1-6) or CTZ (7-12)): 1; Relative Activity (R.A.) ([5]; relative to KTZ (1-6) or CTZ (7-12)): 1; CC50 at 20 h (in vitro): 95.3 µM; apoptosis induced relative to any of the Ru-CTZ complexes (YT NK-like (YT) cells): ≥ 3 fold; cytotoxicity against cancer cell lines (in words) [8]: moderate cytotoxicity
2 | C[SH](C)(=O)[Ru-]([Cl])([Cl])([Cl])([Cl])[SH](C)(C)=O.[Na+] [Compound C1, Na[trans-RuCl4(DMSO)2]] |  |  |  |  |  |  |  |  |  | 114 µM | 46.5 µM | 
3 | Cc1ccc(C(C)C)cc1.Cc1ccc(C(C)C)cc1.[Cl][Ru][Cl].[Cl][Ru][Cl] [Compound C3, [Ru(p-cymene)Cl2]2] |  |  |  |  |  |  |  |  |  | 141 µM | 29 µM | CC50 [1]: 218 µM; CC50 [4]: 164 µM
4 | CC(=O)N1CCN(c2ccc(OCC3COC(Cn4ccnc4)(c4ccc(Cl)cc4Cl)O3)cc2)CC1 (centres unmarked) [KTZ, ketoconazole] | 28.6 µM | 24.2 µM | 27.9 µM | 4.9 µM | 66.7 µM | 37 µM | 31.3 µM | preferentially through apoptosis | no modifications |  |  | 

— article PMC4207122 (Cell biology and toxicology, 2013)
